In assay [1] the target is Mitogen-activated protein kinase 8 (Homo sapiens) (UniProt P45983). Kind of assay: Inhibition of JNK1a1 at 1 uM. In short, it runs like this:
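Single-point profiling in a panel of 108 kinases. Each selected inhibitor was tested at two concentrations, 0.1 and 1.0 micromolar. Values are reported as inhibition at each concentration.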

The target of assay [2] is Hepatocyte growth factor receptor (Homo sapiens) (UniProt P08581). Kind of assay: Inhibition of Met at 1 uM. The method, boiled down:
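Single-point screen within a 108-kinase selectivity panel. Each kinase was tested with inhibitor at 0.1 and 1.0 micromolar, and activity was recorded as percent inhibition.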

For assay [3], the target named is T1, Serine/threonine-protein kinase Sgk1 (Homo sapiens) (UniProt O00141).
T1 sequence (whole entry): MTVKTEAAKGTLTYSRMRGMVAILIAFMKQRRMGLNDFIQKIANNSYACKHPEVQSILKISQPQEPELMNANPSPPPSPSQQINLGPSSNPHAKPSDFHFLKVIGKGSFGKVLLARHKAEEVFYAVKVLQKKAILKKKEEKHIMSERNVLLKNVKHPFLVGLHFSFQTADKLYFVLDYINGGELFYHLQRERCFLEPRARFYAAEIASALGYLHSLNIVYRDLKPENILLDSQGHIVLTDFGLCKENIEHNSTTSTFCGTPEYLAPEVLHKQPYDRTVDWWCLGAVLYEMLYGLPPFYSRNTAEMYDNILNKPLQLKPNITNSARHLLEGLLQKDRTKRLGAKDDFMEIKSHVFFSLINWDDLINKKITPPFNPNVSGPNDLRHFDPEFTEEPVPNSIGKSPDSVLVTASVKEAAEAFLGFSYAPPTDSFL
The experiment in a line: Inhibition of SGK at 0.1 uM; values are per cent of control.

Assay [4] deals with T2, Ephrin type-B receptor 2 (Homo sapiens) (UniProt P29323).
T2 sequence (whole entry): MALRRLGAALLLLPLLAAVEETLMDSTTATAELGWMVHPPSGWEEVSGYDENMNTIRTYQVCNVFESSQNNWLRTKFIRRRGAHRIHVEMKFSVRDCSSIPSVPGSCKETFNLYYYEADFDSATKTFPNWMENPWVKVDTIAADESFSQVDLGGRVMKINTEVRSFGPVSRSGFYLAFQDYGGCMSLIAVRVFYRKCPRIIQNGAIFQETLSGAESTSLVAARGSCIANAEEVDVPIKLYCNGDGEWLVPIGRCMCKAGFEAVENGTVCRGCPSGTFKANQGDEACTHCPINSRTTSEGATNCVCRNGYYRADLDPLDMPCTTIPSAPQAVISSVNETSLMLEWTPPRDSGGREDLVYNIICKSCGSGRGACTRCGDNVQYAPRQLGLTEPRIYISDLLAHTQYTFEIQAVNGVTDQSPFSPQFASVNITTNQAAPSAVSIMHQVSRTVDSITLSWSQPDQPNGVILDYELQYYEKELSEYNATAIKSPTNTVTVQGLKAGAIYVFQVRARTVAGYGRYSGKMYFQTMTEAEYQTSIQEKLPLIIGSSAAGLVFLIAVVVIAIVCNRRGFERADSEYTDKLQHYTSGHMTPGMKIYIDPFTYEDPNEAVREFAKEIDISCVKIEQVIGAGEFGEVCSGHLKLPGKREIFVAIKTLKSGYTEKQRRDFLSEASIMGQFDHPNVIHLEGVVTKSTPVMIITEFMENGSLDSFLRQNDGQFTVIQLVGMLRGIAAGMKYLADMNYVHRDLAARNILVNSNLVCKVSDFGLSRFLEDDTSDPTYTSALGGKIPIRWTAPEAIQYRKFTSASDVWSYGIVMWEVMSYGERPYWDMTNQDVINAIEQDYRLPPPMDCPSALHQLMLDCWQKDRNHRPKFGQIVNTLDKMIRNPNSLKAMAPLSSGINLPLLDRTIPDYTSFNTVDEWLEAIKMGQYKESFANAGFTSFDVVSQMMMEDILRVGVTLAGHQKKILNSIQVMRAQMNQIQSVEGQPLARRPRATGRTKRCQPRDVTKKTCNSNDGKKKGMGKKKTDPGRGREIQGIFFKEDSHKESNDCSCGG
Kind of assay: Inhibition of EphB2 at 1 uM; values are per cent of control.

Assay [5] addresses Fibroblast growth factor receptor 2 (Homo sapiens) (UniProt P21802). Kind of assay: Inhibition of FGFR2 at 1 uM; values are per cent of control.
Assay [6] addresses Receptor-type tyrosine-protein kinase FLT3 (Homo sapiens) (UniProt P36888). The experiment in a line: Inhibition of Flt3 at 0.1 uM; values are per cent of control.
The target of assay [7] is Mast/stem cell growth factor receptor Kit (Homo sapiens) (UniProt P10721). The experiment in a line: Inhibition of c-Kit at 0.1 uM; values are per cent of control.
Assay [8] has as its target Ephrin type-A receptor 7 (Homo sapiens) (UniProt Q15375). Kind of assay: Inhibition of EphA7 at 0.1 uM; values are per cent of control.
The target in assay [9] is Receptor tyrosine-protein kinase erbB-4 (Homo sapiens) (UniProt Q15303). The experiment in a line: Inhibition of ErbB4 at 0.1 uM; values are per cent of control.
Assay [10] concerns the target Fibroblast growth factor receptor 1 (Homo sapiens) (UniProt P11362). Kind of assay: Inhibition of FGFR1 at 0.1 uM; values are per cent of control.
Assay [11] concerns the target Mitogen-activated protein kinase 14 (Homo sapiens) (UniProt Q16539). Kind of assay: Inhibition of SAPK2a at 0.1 uM; values are per cent of control.
In assay [12] the target is Mitogen-activated protein kinase 11 (Homo sapiens) (UniProt Q15759). The experiment in a line: Inhibition of SAPK2b at 0.1 uM; values are per cent of control.
Assay [13] addresses RAC-alpha serine/threonine-protein kinase (Homo sapiens) (UniProt P31749). The experiment in a line: Inhibition of PKBalpha at 0.1 uM; values are per cent of control.

Sequence of Mitogen-activated protein kinase 8 (Homo sapiens) (P45983 whole entry): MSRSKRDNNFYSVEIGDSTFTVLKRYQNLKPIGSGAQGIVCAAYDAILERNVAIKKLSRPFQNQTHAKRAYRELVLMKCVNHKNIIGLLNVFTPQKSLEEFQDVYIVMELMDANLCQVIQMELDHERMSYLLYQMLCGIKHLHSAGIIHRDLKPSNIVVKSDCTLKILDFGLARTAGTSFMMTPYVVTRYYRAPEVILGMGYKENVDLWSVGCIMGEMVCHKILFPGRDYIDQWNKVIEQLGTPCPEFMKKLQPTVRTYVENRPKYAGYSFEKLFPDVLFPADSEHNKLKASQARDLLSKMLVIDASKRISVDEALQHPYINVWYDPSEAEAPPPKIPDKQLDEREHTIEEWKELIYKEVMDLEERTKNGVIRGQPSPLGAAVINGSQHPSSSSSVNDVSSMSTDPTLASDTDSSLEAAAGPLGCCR
Sequence of Fibroblast growth factor receptor 2 (Homo sapiens) (P21802 22-821 limits assumed): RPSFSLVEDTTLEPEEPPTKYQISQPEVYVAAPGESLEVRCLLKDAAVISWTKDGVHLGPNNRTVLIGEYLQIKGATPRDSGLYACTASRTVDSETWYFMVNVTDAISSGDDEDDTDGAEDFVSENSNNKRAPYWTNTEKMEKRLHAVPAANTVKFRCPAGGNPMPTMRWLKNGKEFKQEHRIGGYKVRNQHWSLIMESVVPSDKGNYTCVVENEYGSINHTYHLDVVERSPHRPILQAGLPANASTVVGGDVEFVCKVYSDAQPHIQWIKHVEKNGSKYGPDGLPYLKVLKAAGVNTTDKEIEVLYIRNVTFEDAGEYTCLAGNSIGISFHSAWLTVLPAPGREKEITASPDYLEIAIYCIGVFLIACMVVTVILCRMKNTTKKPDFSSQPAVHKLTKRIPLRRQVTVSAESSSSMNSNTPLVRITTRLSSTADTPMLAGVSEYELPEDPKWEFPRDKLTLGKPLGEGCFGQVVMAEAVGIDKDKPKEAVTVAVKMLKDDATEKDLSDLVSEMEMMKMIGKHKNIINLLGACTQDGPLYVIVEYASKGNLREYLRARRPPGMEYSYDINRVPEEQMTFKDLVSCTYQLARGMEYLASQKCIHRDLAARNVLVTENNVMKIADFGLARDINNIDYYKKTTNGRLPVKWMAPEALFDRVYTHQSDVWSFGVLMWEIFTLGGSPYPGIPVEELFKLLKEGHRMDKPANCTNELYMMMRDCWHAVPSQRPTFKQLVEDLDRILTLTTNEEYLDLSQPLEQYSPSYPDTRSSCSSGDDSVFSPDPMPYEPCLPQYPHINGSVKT
Sequence of Hepatocyte growth factor receptor (Homo sapiens) (P08581 whole entry): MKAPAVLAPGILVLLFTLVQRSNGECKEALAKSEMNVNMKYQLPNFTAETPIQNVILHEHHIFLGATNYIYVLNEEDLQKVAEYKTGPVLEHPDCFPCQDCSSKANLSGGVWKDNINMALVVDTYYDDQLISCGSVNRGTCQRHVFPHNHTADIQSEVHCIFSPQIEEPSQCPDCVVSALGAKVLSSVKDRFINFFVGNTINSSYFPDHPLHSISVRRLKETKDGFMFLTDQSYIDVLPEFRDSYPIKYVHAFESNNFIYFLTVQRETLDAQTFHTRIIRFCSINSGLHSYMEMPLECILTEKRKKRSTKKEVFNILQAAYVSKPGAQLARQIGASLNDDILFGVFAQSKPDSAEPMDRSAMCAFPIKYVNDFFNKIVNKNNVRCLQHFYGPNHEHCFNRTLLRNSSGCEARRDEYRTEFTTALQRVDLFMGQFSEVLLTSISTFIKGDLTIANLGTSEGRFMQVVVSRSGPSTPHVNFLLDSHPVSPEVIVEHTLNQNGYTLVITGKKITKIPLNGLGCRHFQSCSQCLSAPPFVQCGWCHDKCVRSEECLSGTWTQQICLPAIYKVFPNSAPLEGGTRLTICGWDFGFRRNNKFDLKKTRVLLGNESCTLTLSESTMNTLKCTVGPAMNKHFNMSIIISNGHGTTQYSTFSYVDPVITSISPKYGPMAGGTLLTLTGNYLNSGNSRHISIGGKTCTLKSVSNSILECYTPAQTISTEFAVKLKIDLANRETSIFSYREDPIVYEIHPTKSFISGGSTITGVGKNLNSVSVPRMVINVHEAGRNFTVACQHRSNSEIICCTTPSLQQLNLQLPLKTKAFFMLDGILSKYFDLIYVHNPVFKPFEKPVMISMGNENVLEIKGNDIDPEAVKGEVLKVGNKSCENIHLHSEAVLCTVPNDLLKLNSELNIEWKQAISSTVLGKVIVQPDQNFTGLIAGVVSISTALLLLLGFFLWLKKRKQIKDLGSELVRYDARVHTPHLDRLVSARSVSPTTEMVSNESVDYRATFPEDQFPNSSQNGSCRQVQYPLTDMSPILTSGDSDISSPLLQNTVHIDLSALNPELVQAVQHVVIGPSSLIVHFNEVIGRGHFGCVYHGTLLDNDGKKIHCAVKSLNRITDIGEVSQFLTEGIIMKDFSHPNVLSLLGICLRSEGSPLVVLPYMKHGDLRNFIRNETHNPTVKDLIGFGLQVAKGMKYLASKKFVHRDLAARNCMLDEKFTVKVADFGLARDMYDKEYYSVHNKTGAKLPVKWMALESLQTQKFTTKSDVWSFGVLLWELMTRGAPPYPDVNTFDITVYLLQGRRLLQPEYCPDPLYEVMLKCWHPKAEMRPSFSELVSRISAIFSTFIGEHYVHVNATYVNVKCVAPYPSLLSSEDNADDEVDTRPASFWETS
Sequence of RAC-alpha serine/threonine-protein kinase (Homo sapiens) (P31749 whole entry): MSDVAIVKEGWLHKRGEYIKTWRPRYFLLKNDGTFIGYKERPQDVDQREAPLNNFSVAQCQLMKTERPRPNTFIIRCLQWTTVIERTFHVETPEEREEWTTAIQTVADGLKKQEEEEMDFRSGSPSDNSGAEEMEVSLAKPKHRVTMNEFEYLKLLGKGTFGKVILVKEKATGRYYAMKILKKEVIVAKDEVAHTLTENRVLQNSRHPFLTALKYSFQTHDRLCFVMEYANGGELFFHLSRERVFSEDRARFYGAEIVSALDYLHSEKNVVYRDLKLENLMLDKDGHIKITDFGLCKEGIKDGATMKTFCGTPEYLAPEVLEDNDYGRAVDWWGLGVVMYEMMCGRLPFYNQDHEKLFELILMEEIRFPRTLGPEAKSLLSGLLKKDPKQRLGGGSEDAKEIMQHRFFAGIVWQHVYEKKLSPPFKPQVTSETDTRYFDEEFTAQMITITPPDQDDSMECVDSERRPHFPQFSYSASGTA
Sequence of Mast/stem cell growth factor receptor Kit (Homo sapiens) (P10721 whole entry): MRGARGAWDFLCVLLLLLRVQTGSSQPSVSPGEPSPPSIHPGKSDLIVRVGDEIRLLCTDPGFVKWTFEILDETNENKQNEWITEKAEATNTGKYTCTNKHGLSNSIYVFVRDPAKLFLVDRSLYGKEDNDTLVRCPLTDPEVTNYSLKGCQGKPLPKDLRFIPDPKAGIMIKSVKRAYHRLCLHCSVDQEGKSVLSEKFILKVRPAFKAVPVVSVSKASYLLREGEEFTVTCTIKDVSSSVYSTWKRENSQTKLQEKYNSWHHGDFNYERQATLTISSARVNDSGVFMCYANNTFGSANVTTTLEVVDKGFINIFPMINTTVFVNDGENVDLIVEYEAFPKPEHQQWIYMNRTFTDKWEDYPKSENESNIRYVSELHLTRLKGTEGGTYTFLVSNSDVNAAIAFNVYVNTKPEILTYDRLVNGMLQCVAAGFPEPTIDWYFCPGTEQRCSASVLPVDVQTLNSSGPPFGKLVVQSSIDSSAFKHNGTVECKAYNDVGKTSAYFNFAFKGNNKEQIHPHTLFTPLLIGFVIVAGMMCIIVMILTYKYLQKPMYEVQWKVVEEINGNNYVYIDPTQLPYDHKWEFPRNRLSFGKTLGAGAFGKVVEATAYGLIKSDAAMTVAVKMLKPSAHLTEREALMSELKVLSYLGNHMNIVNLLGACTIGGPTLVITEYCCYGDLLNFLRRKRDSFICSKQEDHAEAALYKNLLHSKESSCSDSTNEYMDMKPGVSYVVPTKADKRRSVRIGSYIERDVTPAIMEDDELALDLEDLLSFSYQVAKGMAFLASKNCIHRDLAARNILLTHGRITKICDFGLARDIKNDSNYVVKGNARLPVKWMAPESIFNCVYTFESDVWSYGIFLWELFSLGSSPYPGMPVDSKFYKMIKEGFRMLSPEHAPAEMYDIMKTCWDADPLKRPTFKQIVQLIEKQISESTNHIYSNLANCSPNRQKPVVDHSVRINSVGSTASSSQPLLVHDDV
Sequence of Fibroblast growth factor receptor 1 (Homo sapiens) (P11362 22-822 limits assumed): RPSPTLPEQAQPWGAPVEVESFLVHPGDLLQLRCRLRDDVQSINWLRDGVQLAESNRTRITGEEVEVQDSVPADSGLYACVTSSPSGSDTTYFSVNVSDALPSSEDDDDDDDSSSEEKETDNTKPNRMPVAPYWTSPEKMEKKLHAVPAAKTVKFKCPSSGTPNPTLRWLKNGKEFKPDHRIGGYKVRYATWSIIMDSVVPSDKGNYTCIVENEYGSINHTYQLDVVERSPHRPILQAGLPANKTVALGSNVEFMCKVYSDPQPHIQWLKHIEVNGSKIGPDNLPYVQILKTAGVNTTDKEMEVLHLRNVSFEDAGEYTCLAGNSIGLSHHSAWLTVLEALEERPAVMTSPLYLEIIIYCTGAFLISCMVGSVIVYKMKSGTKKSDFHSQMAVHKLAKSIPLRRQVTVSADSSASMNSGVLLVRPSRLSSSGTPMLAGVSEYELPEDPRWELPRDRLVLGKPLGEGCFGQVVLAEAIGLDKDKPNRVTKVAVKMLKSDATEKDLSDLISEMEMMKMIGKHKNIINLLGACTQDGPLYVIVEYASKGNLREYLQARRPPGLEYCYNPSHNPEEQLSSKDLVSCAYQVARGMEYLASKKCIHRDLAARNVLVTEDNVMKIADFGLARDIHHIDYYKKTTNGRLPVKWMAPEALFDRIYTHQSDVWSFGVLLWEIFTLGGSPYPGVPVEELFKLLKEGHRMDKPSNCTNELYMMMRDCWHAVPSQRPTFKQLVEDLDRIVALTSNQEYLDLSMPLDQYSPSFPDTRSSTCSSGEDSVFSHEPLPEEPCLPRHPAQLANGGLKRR

For orientation: inhibition means how much of the control response was suppressed. As to `Cc1ccc2cc(-c3n[nH]c4ccc(NC5CCNC5)cc34)[nH]c2c1` (stereo unspecified), the results for the inhibition in assay [1] and in assay [2] were 73% and 6%, respectively. Besides, the residual activity in [3] is 63%; in assay [4] it was 74%; in assay [5], 1%; in assay [6] it was 24%; in [7], 92%; in assay [8], 75%. The residual activity was found to be 81% in assay [9]; 0% in [10]; 105% in [11]; 100% in assay [12]; 95% in assay [13].
For the compound `Cc1ccc2cc(-c3n[nH]c4ccc(NC5CCN(Cc6ccccc6)CC5)cc34)[nH]c2c1`, the inhibition in assay [1] came to 76%; in assay [2], 28%. In addition, the residual activity in assay [3] amounted to 121%; in assay [4] it was 75%; in [5] it was 4%; in assay [6], 5%; in assay [7] it was 143%; in [8], 75%. For the same compound, the residual activity in [9] came out at 43%; in [10], 2%; in assay [11], 89%; in assay [12], 100%; in assay [13], 96%.

Source of the values: ChEMBL document CHEMBL1681705, “Optimisation of ITK inhibitors through successive iterative design cycles” (Bioorg Med Chem Lett, 2011).
